Source: ChEMBL document CHEMBL4038350 (J Med Chem, 2017)
Non-standard residues stand in square brackets, D forms with d. Residues, ends and D or L forms follow the SMILES beside them.

Experiments:
Format in all cases: functional, cell-based
Melanocortin receptor 4 [1] = molecular target: T1, Melanocortin receptor 4 (Mus musculus, UniProt P56450); test: Antagonist activity at mouse melanocortin receptor 4 expressed in HEK293 cells assessed as inhibition of NDP-MSH-induced cAMP accumulation after 2 hrs by AlphaScreen assay; conditions: read-out: pA2 (converted)
Melanocortin receptor 3 [2] = molecular target: T2, Melanocortin receptor 3 (Mus musculus, UniProt P33033); test: Antagonist activity at mouse melanocortin receptor 3 expressed in HEK293 cells assessed as inhibition of NDP-MSH-induced cAMP accumulation after 2 hrs by AlphaScreen assay; conditions: read-out: pA2 (converted)
[3] = molecular target: Melanocyte-stimulating hormone receptor (Mus musculus, UniProt Q01727); test: Agonist activity at mouse melanocortin receptor 1 expressed in HEK293 cells assessed as increase in cAMP accumulation after 2 hrs by AlphaScreen assay
In short: (§1)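 Donor beads and biotin-cAMP in lysis buffer followed for 2 h. The AlphaScreen signal was read. EC50 came from nonlinear least-squares fits, duplicates, at least three independent experiments.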

Melanocortin receptor 3 [4] = molecular target: T2, Melanocortin receptor 3; test: Agonist activity at mouse melanocortin receptor 3 expressed in HEK293 cells assessed as increase in cAMP accumulation after 2 hrs by AlphaScreen assay
[5] = molecular target: Melanocortin receptor 5 (Mus musculus) (UniProt P41149); test: Inverse agonist activity at mouse melanocortin receptor 5 expressed in HEK293 cells assessed as decrease in cAMP accumulation at 100 uM after 2 hrs by AlphaScreen assay relative to control; parameters: scale not given: the % may be the effect or the level left
In short: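 Each replicate was normalized to its own signal at 10−10 M (basal). Where no plateau appeared, inverse agonism was reported as percent decrease from basal at 100 μM. Values are from three independent experiments.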

Melanocortin receptor 4 [6] = molecular target: T1, Melanocortin receptor 4; test: Agonist activity at mouse melanocortin receptor 4 expressed in HEK293 cells assessed as increase in cAMP accumulation after 2 hrs by AlphaScreen assay
Melanocortin receptor 5 = Melanocortin receptor 5 (Mus musculus, UniProt P41149); test: Agonist activity at mouse melanocortin receptor 5 expressed in HEK293 cells assessed as increase in cAMP accumulation after 2 hrs by AlphaScreen assay; in short: as §1
[7] = molecular target: Melanocyte-stimulating hormone receptor (Mus musculus) (UniProt Q01727); test: Agonist activity at mouse melanocortin receptor 1 expressed in HEK293 cells assessed as increase in cAMP accumulation at 100 uM after 2 hrs by AlphaScreen assay relative to control
In short: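 Cyclic peptides were dissolved in DMSO. Receptor-expressing HEK293 cells in IBMX-containing stimulation buffer (pH 7.4) were stimulated for 2 h at room temperature. cAMP was then detected by competitive AlphaScreen after a 2 h lysis/bead step. […] Values come from at least three independent experiments.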

Melanocortin receptor 5, sequence (P41149 whole entry): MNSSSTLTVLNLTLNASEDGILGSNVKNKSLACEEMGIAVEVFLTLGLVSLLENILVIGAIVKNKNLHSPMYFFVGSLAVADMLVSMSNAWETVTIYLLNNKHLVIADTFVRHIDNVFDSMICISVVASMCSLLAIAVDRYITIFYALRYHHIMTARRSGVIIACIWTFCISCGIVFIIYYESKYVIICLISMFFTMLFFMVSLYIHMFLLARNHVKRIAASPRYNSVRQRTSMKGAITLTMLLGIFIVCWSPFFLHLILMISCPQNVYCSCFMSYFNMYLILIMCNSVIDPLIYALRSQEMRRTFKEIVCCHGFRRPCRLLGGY
Melanocortin receptor 5 (Mus musculus), sequence (P41149 whole entry): as above
Melanocyte-stimulating hormone receptor, sequence (Q01727 whole entry): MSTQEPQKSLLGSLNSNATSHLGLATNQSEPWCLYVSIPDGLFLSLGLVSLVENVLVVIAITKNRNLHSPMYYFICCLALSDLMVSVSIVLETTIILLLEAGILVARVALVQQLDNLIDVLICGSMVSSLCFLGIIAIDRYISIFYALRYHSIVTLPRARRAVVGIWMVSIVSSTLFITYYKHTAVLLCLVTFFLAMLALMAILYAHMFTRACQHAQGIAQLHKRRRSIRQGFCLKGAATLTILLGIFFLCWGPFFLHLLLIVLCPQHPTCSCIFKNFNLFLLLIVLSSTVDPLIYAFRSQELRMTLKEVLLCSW
T2 sequence (P33033 whole entry): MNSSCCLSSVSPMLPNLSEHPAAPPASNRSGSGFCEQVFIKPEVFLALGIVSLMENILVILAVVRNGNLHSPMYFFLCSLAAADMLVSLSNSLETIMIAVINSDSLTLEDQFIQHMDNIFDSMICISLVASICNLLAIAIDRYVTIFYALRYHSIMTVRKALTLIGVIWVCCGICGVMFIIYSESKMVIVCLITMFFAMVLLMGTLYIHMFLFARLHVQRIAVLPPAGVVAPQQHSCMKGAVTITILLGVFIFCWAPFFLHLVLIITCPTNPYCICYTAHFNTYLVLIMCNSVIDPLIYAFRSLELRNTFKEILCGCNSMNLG
T1 sequence (P56450 whole entry): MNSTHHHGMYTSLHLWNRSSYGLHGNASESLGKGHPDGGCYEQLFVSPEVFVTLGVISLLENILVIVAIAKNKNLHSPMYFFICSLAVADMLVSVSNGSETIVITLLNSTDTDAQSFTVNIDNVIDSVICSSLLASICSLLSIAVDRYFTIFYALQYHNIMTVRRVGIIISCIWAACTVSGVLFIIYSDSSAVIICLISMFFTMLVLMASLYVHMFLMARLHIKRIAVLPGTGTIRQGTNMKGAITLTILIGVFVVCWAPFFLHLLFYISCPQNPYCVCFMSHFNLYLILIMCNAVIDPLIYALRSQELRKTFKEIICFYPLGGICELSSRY
Melanocyte-stimulating hormone receptor (Mus musculus), sequence (Q01727 whole entry, looked up): as the sequence (Q01727 whole entry) above

| Structure (SMILES) | Kb (Melanocortin receptor 4 [1]) [µM] | Kb (Melanocortin receptor 3 [2]) [µM] | EC50 [3] [µM] | EC50 (Melanocortin receptor 3 [4]) [µM] | Activity [5] [%] | EC50 (Melanocortin receptor 4 [6]) [µM] | EC50 (Melanocortin receptor 5) [µM] | Activity [7] [%] |
| --- | --- | --- | --- | --- | --- | --- | --- | --- |
| C[C@@H]1NC(=O)[C@H](CC(=O)O)NC(=O)[C@H](Cc2ccccc2)NC(=O)[C@H](Cc2ccccc2)NC(=O)[C@H](CCCNC(=N)N)NC(=O)[C@@H]2CCCN2C(=O)[C@H]2CCCN2C(=O)[C@H](Cc2ccccc2)NC1=O | 0.162 | > 3.16 | > 100 | > 100 | 25 | > 100 | – | – |
| C[C@@H]1NC(=O)[C@H](Cc2ccccc2)NC(=O)[C@H](Cc2ccccc2)NC(=O)[C@H](Cc2ccccc2)NC(=O)[C@H](CCCNC(=N)N)NC(=O)[C@@H]2CCCN2C(=O)[C@H]2CCCN2C(=O)[C@H](Cc2ccccc2)NC1=O | 0.234 | > 3.16 | > 100 | > 100 | – | > 100 | > 100 | – |
| N=C(N)NCCC[C@@H]1NC(=O)[C@@H]2CCCN2C(=O)[C@H]2CCCN2C(=O)[C@H](Cc2ccccc2)NC(=O)[C@H](CCC(=O)O)NC(=O)[C@H](CC(N)=O)NC(=O)[C@H](Cc2ccccc2)NC(=O)[C@H](Cc2ccccc2)NC1=O (cyclo(RFFNEF[dP]P)) | > 3.16 | > 3.16 | – | > 100 | – | > 100 | > 100 | 60 |
| N=C(N)NCCC[C@@H]1NC(=O)[C@@H]2CCCN2C(=O)[C@H]2CCCN2C(=O)[C@H](Cc2ccccc2)NC(=O)[C@H](CO)NC(=O)[C@H](CC(N)=O)NC(=O)[C@H](Cc2ccccc2)NC(=O)[C@H](Cc2ccccc2)NC1=O (cyclo(RFFNSF[dP]P)) | 0.00631 | 0.631 | > 100 | > 100 | 30 | > 100 | – | – |
| CC[C@@H]1NC(=O)[C@H](Cc2ccccc2)NC(=O)[C@H](Cc2ccccc2)NC(=O)[C@H](CCCNC(=N)N)NC(=O)[C@@H]2CCCN2C(=O)[C@H]2CCCN2C(=O)[C@H](Cc2ccccc2)NC(=O)[C@H](C)NC1=O | – | – | > 100 | – | – | > 100 | – | – |
| CCCC[C@@H]1NC(=O)[C@H](Cc2ccccc2)NC(=O)[C@H](Cc2ccccc2)NC(=O)[C@H](CCCNC(=N)N)NC(=O)[C@@H]2CCCN2C(=O)[C@H]2CCCN2C(=O)[C@H](Cc2ccccc2)NC(=O)[C@H](C)NC1=O | 0.126 | > 3.16 | > 100 | > 100 | – | > 100 | > 100 | – |
| N=C(N)NCCC[C@@H]1NC(=O)[C@@H]2CCCN2C(=O)[C@H]2CCCN2C(=O)[C@H](Cc2ccccc2)NC(=O)CNC(=O)[C@H](CC(N)=O)NC(=O)[C@H](Cc2ccccc2)NC(=O)[C@H](Cc2ccccc2)NC1=O (cyclo(RFFNGF[dP]P)) | 0.794 | > 3.16 | > 100 | > 100 | 35 | > 100 | – | – |
| C[C@@H]1NC(=O)[C@H](CC(N)=O)NC(=O)[C@H](Cc2ccccc2)NC(=O)[C@H](Cc2ccccc2)NC(=O)[C@H](CCCNC(=N)N)NC(=O)[C@@H]2CCCN2C(=O)[C@H]2CCCN2C(=O)[C@H](C)NC1=O (cyclo(RFFNAA[dP]P)) | 0.00692 | 0.794 | > 100 | > 100 | 25 | > 100 | – | – |
| N=C(N)NCCC[C@@H]1NC(=O)[C@@H]2CCCN2C(=O)[C@H]2CCCN2C(=O)[C@H](Cc2ccccc2)NC(=O)[C@H](CC(=O)O)NC(=O)[C@H](CC(N)=O)NC(=O)[C@H](Cc2ccccc2)NC(=O)[C@H](Cc2ccccc2)NC1=O (cyclo(RFFNDF[dP]P)) | > 3.16 | > 3.16 | – | > 100 | 25 | > 100 | – | 65 |
